In ChEMBL document CHEMBL1136859, “Synthesis and antimicrobial evaluation of some new substituted purine derivatives” (2009):
In brackets after ≈: the same amount, converted by molar mass.

What was measured:
Type in all cases: functional
Staphylococcus aureus [1] = test: Antibacterial activity against Staphylococcus aureus ATCC 25923 after 18 to 24 hrs by tube dilution method
How it was run: (§1)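 Two-fold broth tube dilution in Mueller–Hinton broth. Strains kept on Mueller–Hinton agar for 24 h at 37 °C. Colonies suspended in sterile water and adjusted to 0.5 McFarland, giving a final inoculum of about 10⁵ CFU/mL. Compounds dissolved in 12.5% DMSO at 200 µg/mL and serially diluted to 0.19 µg/mL. Incubated 18–24 h at 37 °C. MIC taken as the last tube with no growth.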

Staphylococcus aureus [2] = test: Antibacterial activity against methicillin-resistant Staphylococcus aureus […] after 18 to 24 hrs by tube dilution method; how it was run: as §1
Staphylococcus aureus [3] = test: Antibacterial activity against methicillin-resistant Staphylococcus aureus isolate after 18 to 24 hrs by tube dilution method; how it was run: as §1
Bacillus subtilis = test: Antibacterial activity against Bacillus subtilis 6633 after 18 to 24 hrs by tube dilution method
How it was run: (§2)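 Tube dilution broth MIC in Mueller–Hinton broth. Strains were maintained on Mueller–Hinton agar for 24 h at 37 °C. Colonies were suspended in sterile water, adjusted to 0.5 McFarland, and added to give about 10⁵ CFU/mL final. Compounds were dissolved in 12.5% DMSO and serially diluted two-fold. Tubes were incubated 18–24 h at 37 °C. MIC was taken as the last tube with no growth.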

Candida albicans = test: microbe, parasite or virus in culture
Escherichia coli = test: Antibacterial activity against Escherichia coli 25922 after 18 to 24 hrs by tube dilution method; settings: ATCC25922; how it was run: as §2

Structure (SMILES)	MIC (Staphylococcus aureus [1]) [µg/mL]	MIC (Staphylococcus aureus [2]) [µg/mL]	MIC (Staphylococcus aureus [3]) [µg/mL]	MIC (Bacillus subtilis) [µg/mL]	MIC (Candida albicans) [µg/mL]	MIC (Escherichia coli) [µg/mL]
Nc1ncnc2c1ncn2C1CCCC1	50 (≈ 246 µM)	50 (≈ 246 µM)	50 (≈ 246 µM)	25 (≈ 123 µM)	12.5 (≈ 61.5 µM)	50 (≈ 246 µM)
Fc1ccc(CNc2ncnc3c2ncn3C2CCCC2)c(F)c1	50 (≈ 152 µM)	50 (≈ 152 µM)	50 (≈ 152 µM)	50 (≈ 152 µM)	25 (≈ 75.9 µM)	50 (≈ 152 µM)
c1ccc(NCCNc2ncnc3[nH]cnc23)cc1	50 (≈ 197 µM)	50 (≈ 197 µM)	50 (≈ 197 µM)	50 (≈ 197 µM)	3.12 (≈ 12.3 µM)	25 (≈ 98.3 µM)
COc1ccc(CNc2ncnc3c2ncn3C2CCCC2)c(OC)c1	50 (≈ 141 µM)	50 (≈ 141 µM)	50 (≈ 141 µM)	25 (≈ 70.7 µM)	12.5 (≈ 35.4 µM)	25 (≈ 70.7 µM)
Clc1ccc(CNc2ncnc3c2ncn3C2CCCC2)c(Cl)c1	12.5 (≈ 34.5 µM)	25 (≈ 69 µM)	50 (≈ 138 µM)	25 (≈ 69 µM)	6.25 (≈ 17.3 µM)	50 (≈ 138 µM)
CCN(CC)CCNc1ncnc2c1ncn2Cc1ccc(F)cc1	50 (≈ 146 µM)	50 (≈ 146 µM)	50 (≈ 146 µM)	25 (≈ 73 µM)	25 (≈ 73 µM)	50 (≈ 146 µM)
CCN(CC)CCNc1ncnc2c1ncn2C1CCCC1	50 (≈ 165 µM)	50 (≈ 165 µM)	50 (≈ 165 µM)	25 (≈ 82.7 µM)	50 (≈ 165 µM)	50 (≈ 165 µM)
CC(C)NCCNc1ncnc2c1ncn2C1CCCC1.Cl	25	50	50	25	25	50
CCNc1nc2c(N)ncnc2n1C1CCCC1	25 (≈ 101 µM)	50 (≈ 203 µM)	50 (≈ 203 µM)	50 (≈ 203 µM)	6.25 (≈ 25.4 µM)	50 (≈ 203 µM)
CCn1c(NCC(C)C)nc2c(N)ncnc21	50 (≈ 213 µM)	50 (≈ 213 µM)	50 (≈ 213 µM)	50 (≈ 213 µM)	25 (≈ 107 µM)	50 (≈ 213 µM)
Fc1ccc(CNc2ncnc3c2ncn3C2CCCC2)cc1	25 (≈ 80.3 µM)	25 (≈ 80.3 µM)	25 (≈ 80.3 µM)	25 (≈ 80.3 µM)	3.12 (≈ 10 µM)	50 (≈ 161 µM)
COc1ccc(CNc2ncnc3c2ncn3C2CCCC2)cc1	25 (≈ 77.3 µM)	50 (≈ 155 µM)	25 (≈ 77.3 µM)	50 (≈ 155 µM)	12.5 (≈ 38.7 µM)	50 (≈ 155 µM)
Clc1ccc(CNc2ncnc3c2ncn3C2CCCC2)cc1	12.5 (≈ 38.1 µM)	6.25 (≈ 19.1 µM)	6.25 (≈ 19.1 µM)	25 (≈ 76.3 µM)	12.5 (≈ 38.1 µM)	50 (≈ 153 µM)
CN1CCN(Nc2ncnc3c2ncn3C2CCCC2)CC1	50 (≈ 166 µM)	50 (≈ 166 µM)	50 (≈ 166 µM)	25 (≈ 82.9 µM)	25 (≈ 82.9 µM)	50 (≈ 166 µM)
C1=CC(CCNc2ncnc3c2ncn3C2CCCC2)CCC1 (configuration not stated)	12.5 (≈ 40.1 µM)	25 (≈ 80.3 µM)	25 (≈ 80.3 µM)	50 (≈ 161 µM)	12.5 (≈ 40.1 µM)	25 (≈ 80.3 µM)
CCn1c(NC2CCCC2)nc2c(N)ncnc21	50 (≈ 203 µM)	50 (≈ 203 µM)	50 (≈ 203 µM)	25 (≈ 101 µM)	12.5 (≈ 50.7 µM)	50 (≈ 203 µM)
CN1CCN(Nc2ncnc3[nH]cnc23)CC1	50 (≈ 214 µM)	50 (≈ 214 µM)	50 (≈ 214 µM)	25 (≈ 107 µM)	12.5 (≈ 53.6 µM)	25 (≈ 107 µM)
CC1CCN(c2ncnc3c2ncn3C2CCCC2)CC1	50 (≈ 175 µM)	50 (≈ 175 µM)	50 (≈ 175 µM)	50 (≈ 175 µM)	12.5 (≈ 43.8 µM)	50 (≈ 175 µM)
C1=CC(CCNc2ncnc3[nH]cnc23)CCC1 (configuration not stated)	50 (≈ 205 µM)	50 (≈ 205 µM)	50 (≈ 205 µM)	25 (≈ 103 µM)	6.25 (≈ 25.7 µM)	25 (≈ 103 µM)
c1ccc(NCCNc2ncnc3c2ncn3C2CCCC2)cc1	50 (≈ 155 µM)	50 (≈ 155 µM)	50 (≈ 155 µM)	25 (≈ 77.5 µM)	12.5 (≈ 38.8 µM)	50 (≈ 155 µM)
CC1CCN(c2ncnc3[nH]cnc23)CC1	25 (≈ 115 µM)	50 (≈ 230 µM)	50 (≈ 230 µM)	25 (≈ 115 µM)	25 (≈ 115 µM)	50 (≈ 230 µM)
CC(C)NCCNc1ncnc2c1ncn2Cc1ccc(F)cc1	50 (≈ 152 µM)	50 (≈ 152 µM)	50 (≈ 152 µM)	50 (≈ 152 µM)	25 (≈ 76.1 µM)	50 (≈ 152 µM)
CC1(C)S[C@@H]2[C@H](NC(=O)[C@H](N)c3ccccc3)C(=O)N2[C@H]1C(=O)O [AMPICILLIN]	0.78 (≈ 2.23 µM)	50 (≈ 143 µM)	50 (≈ 143 µM)	50 (≈ 143 µM)	–	50 (≈ 143 µM)
O=C(O)c1cn(C2CC2)c2cc(N3CCNCC3)c(F)cc2c1=O [CIPROFLOXACIN]	0.78 (≈ 2.35 µM)	–	12.5 (≈ 37.7 µM)	0.19 (≈ 0.573 µM)	–	–
Clc1ccc(COC(Cn2ccnc2)c2ccc(Cl)cc2Cl)c(Cl)c1 (configuration not stated) [MICONAZOLE]	–	–	–	–	3.12 (≈ 7.5 µM)	–
Clc1ccc(CO/N=C(\Cn2ccnc2)c2ccc(Cl)cc2Cl)c(Cl)c1 [OXICONAZOLE]	–	–	–	–	6.25 (≈ 14.6 µM)	–
CC1(C)S[C@@H]2[C@H](NC(=O)[C@H](N)c3ccccc3)C(=O)N2[C@H]1C(=O)OCOC(=O)[C@@H]1N2C(=O)C[C@H]2S(=O)(=O)C1(C)C [SULTAMICILLIN]	1.56 (≈ 2.62 µM)	25 (≈ 42 µM)	25 (≈ 42 µM)	0.78 (≈ 1.31 µM)	–	25 (≈ 42 µM)
